Screening results from PubChem.
Sampled rows, rich in hits. Any-hit rate of the full collection: about 1.2%.
Diaph inh CS: inhibits diaphorase or chemically oxidizes, flagging diaphorase assay artifacts. diaphorase resazurin-to-resorufin fluorescence, NADH, 16 min; bacterial (C. kluyveri) enzyme, not human. inhibition, % at 20 µM. actives 0.69% (n = 190,000). AID 1217;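 active means primary screen inhibition at 20 µM above a set limit, cut at about 50% in these data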;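 further: plate controls were DMSO with full reaction for no effect and wells lacking NADH for full effect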
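Detection: fluorescence of resorufin formed from resazurin, Ex 544/Em 590 nm; test system: Clostridium kluyveri diaphorase enzyme; amount: 0.14 U/mL diaphorase, enzyme working solution; times: 16-min room-temperature incubation before reading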
Diaph act CS: counter-screen for diaphorase-based assays: diaphorase activators and chemical reducers | Diaphorase/resazurin coupled assay, resorufin fluorescence, 16 min; hits give high values; 1 = vehicle wells, 0 = NADH-free wells | activation factor at 20 µM | actives 0.005% (n = 190,000) | AID 1229;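 active means diaphorase activity raised at least twofold by the compound at 20 µM; inactive means activation factor below 2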
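Material: Clostridium kluyveri diaphorase, purified enzyme; Quantity: enzyme 0.07 U/mL final; Medium: HEPES pH 7.4 buffer with MgCl2 and Tween 20; Dosing: single compound dose of 20 µM, 1% DMSO final; Schedule: 16 min reaction at room temperature; Measured by: red resorufin fluorescence at 544/590 nm excitation/emission.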
G6PDH counter: counter-screen for G6PDH assay hits: L. mesenteroides G6PDH inhibition | Purified L. mesenteroides G6PDH, diaphorase/resazurin coupled fluorescence, 45 min | inhibition, % at 5 µM | AID 1020 | actives 0.12% (n = 200,000); in the data active means inhibition above about 50%
HKDC1 inh: HKDC1 (human) hexokinase inhibition. Q2TB90. recombinant HKDC1, G6PDH/diaphorase resazurin coupled fluorescence. inhibition, % at 20 µM. actives 0.16% (n = 340,000). AID 493160;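 active means inhibition above about 35% when tested at 20 µM, limit read from the data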;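 further: plate controls were DMSO wells with enzyme for no effect and DMSO wells lacking enzyme for full effect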
Target sequence (Q2TB90 whole entry, looked up): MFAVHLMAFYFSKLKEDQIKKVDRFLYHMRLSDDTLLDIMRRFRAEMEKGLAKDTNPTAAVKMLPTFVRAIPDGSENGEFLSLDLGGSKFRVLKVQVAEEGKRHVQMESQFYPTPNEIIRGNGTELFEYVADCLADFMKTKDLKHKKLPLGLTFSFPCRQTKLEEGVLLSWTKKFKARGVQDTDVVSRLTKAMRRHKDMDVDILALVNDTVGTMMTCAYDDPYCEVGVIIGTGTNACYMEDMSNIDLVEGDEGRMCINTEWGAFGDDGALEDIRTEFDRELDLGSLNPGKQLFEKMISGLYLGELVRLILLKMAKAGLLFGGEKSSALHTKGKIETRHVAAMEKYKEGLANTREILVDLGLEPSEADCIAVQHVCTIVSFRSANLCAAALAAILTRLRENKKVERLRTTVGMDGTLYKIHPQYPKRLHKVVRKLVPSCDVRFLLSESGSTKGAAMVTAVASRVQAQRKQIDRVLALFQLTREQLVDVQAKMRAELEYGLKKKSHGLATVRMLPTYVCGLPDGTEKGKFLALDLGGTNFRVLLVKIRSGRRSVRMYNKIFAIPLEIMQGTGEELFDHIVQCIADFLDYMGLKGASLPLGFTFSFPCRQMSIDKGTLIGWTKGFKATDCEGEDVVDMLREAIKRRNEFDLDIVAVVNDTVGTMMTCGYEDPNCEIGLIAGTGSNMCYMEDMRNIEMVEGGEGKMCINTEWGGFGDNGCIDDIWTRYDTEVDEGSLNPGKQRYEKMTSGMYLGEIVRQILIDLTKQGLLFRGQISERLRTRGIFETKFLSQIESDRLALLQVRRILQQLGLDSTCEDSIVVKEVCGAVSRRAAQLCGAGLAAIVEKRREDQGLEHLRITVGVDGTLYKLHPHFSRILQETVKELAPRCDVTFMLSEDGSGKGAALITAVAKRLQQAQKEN
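Material: recombinant HKDC1 hexokinase; Amount: HKDC1 at 5 µg/mL; Medium: Tris pH 8.0 buffer with MgCl2, Tween-20, BSA, BME; Schedule: 90 min reaction incubation at room temperature, dark; Technique: coupled resazurin fluorescence, excitation 525 nm, emission 613 nm.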
PfG6PD inh: PfG6PD (Plasmodium falciparum) enzyme inhibition | inhibition, % at 20 µM | AID 504690 | actives 0.78% (n = 350,000) | PfGluPho enzyme, NADPH resazurin-diaphorase fluorescence;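 active means inhibition reaching at least a set limit at 20 µM in the primary screen, cut at about 59% in these data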;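 further: 0% = DMSO wells with substrate and 100% = DMSO wells lacking glucose-6-phosphate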
PfGluPho conf: confirmation of Plasmodium falciparum G6PD inhibitors. shares compounds with PfG6PD inh. recombinant PfGluPho, NADPH-diaphorase-resazurin fluorescence. inhibition, % at 20 µM. actives 34% (n = 2,400). AID 504753;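 active means inhibition of at least 50% at 20 µM in any single replicate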;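 further: 0% = DMSO with substrate and 100% = DMSO lacking glucose-6-phosphate substrate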
Diaph ctr 10uM: diaphorase inhibition or oxidation at 10 uM NADPH; shares compounds with PfG6PD inh; actives 39% (n = 820); inhibition, % at 20 µM; diaphorase-coupled resazurin reduction, fluorescence, NADPH 10 uM;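 active means average inhibition reaching 50% or more with the compound at 20 µM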;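 further: resorufin red fluorescence formed as diaphorase reduces resazurin using NADPH; 0% = DMSO with enzyme and 100% = DMSO without enzyme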
Diaphorase 30uM: inhibits diaphorase or oxidizes, flagging false PfG6PD hits; actives 29% (n = 820); Diaphorase/resazurin coupled assay, resorufin fluorescence, 30 uM NADPH; inhibition, % at 20 µM; AID 504863; shares compounds with PfG6PD inh;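 active means inhibition averaging 50% or more, tested at 20 µM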;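 further: 0% = DMSO with enzyme and 100% = DMSO wells lacking diaphorase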
* = called active by the depositor.

How did COc1cc(/C=C2\CC/C(=C\c3cc(OC)c(O)c(OC)c3)C2=O)cc(OC)c1O do in these assays?
Diaph inh CS: 71*; Diaph act CS: 0.3; G6PDH counter: 56*; HKDC1 inh: 29; PfG6PD inh: 63*; PfGluPho conf: 67*; Diaph ctr 10uM: 18; Diaphorase 30uM: 17

How did CC1=C(C(N)=O)C(c2ccccc2[N+](=O)[O-])n2ncnc2N1 (stereo unspecified) do in these assays?
HKDC1 inh: 2; PfG6PD inh: 65*; PfGluPho conf: 0

Results for O=C(CSc1n[nH]c(-c2ccncc2)n1)Nc1ccc(Br)cc1 ?
HKDC1 inh: 25; PfG6PD inh: -46

Results for C[n+]1cccc2cccc([O-])c21 ?
HKDC1 inh: 26; PfG6PD inh: 82*; PfGluPho conf: 9

What do the screens show for `CSCCC(=O)N1CC[C@@H](N2CCN(c3ccccc3F)CC2)[C@H](O)C1`?
HKDC1 inh: -2; PfG6PD inh: -4

How did Cc1c(/C=N/NC(=O)C(NC(=O)c2ccc3c(c2)OCO3)C(C)C)c2ccccc2n1C (stereo unspecified) do in these assays?
Diaph inh CS: 21; Diaph act CS: 0.8; G6PDH counter: 4; HKDC1 inh: 9; PfG6PD inh: -4

Results for COC(=O)Sc1nc(N2CCOCC2)c2c(c1C#N)CC(C)(C)OC2 ?
Diaph inh CS: 14; Diaph act CS: 0.9; G6PDH counter: 4; HKDC1 inh: 5; PfG6PD inh: 50; PfGluPho conf: 21

What do the screens show for `COc1c(Cl)cc(C(=O)NN)cc1Cl`?
Diaph inh CS: -15; Diaph act CS: 1.2; G6PDH counter: 0; HKDC1 inh: -7; PfG6PD inh: -7

Results for CN1CCN(C(=S)c2ccc(N(C)C)cc2)CC1 ?
Diaph inh CS: -2; Diaph act CS: 1; G6PDH counter: 10; HKDC1 inh: -9; PfG6PD inh: 48

How did COc1ccc(NC2=Nc3cccc4cccc2c34)cc1 do in these assays?
Diaph inh CS: 9; Diaph act CS: 0.9; G6PDH counter: -18; HKDC1 inh: 2; PfG6PD inh: 75*; PfGluPho conf: 23

Results for O=c1c2cc([N+](=O)[O-])ccc2sn1-c1ccccc1 ?
PfG6PD inh: 121*; PfGluPho conf: 105*; Diaph ctr 10uM: 12; Diaphorase 30uM: 17

How did COc1cccc(NC(=O)CN2C(=O)COc3ccc(S(=O)(=O)N4CCOCC4)cc32)c1 do in these assays?
HKDC1 inh: 2; PfG6PD inh: -20

How did CCc1ccc(CNc2ccc(O)cc2)cc1 do in these assays?
Diaph inh CS: 38; Diaph act CS: 0.6; G6PDH counter: 48; HKDC1 inh: 24; PfG6PD inh: 85*; PfGluPho conf: 43

What do the screens show for `Cc1cc(F)ccc1S(=O)(=O)Nc1ccccc1C(=O)N1CCCC1`?
HKDC1 inh: 3; PfG6PD inh: 17

What do the screens show for `Cc1nc2ccccc2c(=O)n1/N=C/c1ccc(O)c(O)c1O`?
HKDC1 inh: 15; PfG6PD inh: 92*; PfGluPho conf: 101*; Diaph ctr 10uM: 97*; Diaphorase 30uM: 96*

What do the screens show for `Cc1onc(-c2ccccc2)c1C(=O)N/N=C/c1cccs1`?
HKDC1 inh: 0; PfG6PD inh: 62*; PfGluPho conf: 44

Results for c1ccc(-c2nn3c(Cn4nnc5ccccc54)nnc3s2)cc1 ?
Diaph inh CS: 9; Diaph act CS: 0.9; G6PDH counter: -11; HKDC1 inh: -11; PfG6PD inh: 75*; PfGluPho conf: 33

How did O=C1C=C(NCCc2cc(Br)c(O)c(Br)c2)C(=O)c2ncccc21 do in these assays?
HKDC1 inh: 30; PfG6PD inh: 115*; PfGluPho conf: 101*; Diaph ctr 10uM: 46; Diaphorase 30uM: 35

How did Cc1cccn2c(=O)c3cc(C(=O)NC4CCCC4)c(=N)n(C4CCCC4)c3nc12 do in these assays?
Diaph inh CS: 8; Diaph act CS: 0.9; G6PDH counter: -43; HKDC1 inh: -22; PfG6PD inh: 82*; PfGluPho conf: 23

Results for COc1ccc(NCC(=O)N/N=C/C2CCCCC2)cc1 ?
HKDC1 inh: 16; PfG6PD inh: 69*; PfGluPho conf: 13

What do the screens show for `Cc1ccc(-c2c(C(=O)N/N=C/c3ccco3)nnn2-c2nonc2N)cc1`?
HKDC1 inh: 2; PfG6PD inh: 62*; PfGluPho conf: 46

Results for CCOC(=O)CCC(=O)NNC(=O)COc1ccc(C(C)C)cc1Br ?
Diaph inh CS: 7; Diaph act CS: 0.9; G6PDH counter: 9; HKDC1 inh: 0; PfG6PD inh: -16

Results for O=c1c2ccccc2sn1-c1ccc(Cl)cc1Cl ?
PfG6PD inh: 129*; PfGluPho conf: 109*; Diaph ctr 10uM: -4; Diaphorase 30uM: 2

How did COc1cc(CNc2ccc(N3CCCC3)cc2)cc(Cl)c1OC do in these assays?
Diaph inh CS: 55*; Diaph act CS: 0.5; G6PDH counter: 41; HKDC1 inh: 16; PfG6PD inh: 75*; PfGluPho conf: 76*; Diaph ctr 10uM: 8; Diaphorase 30uM: 14

Results for O=C(Nc1ccccc1C(=O)O)c1cc(S(=O)(=O)N2CCOCC2)c(Br)s1 ?
HKDC1 inh: -3; PfG6PD inh: 3

Results for Cc1cn(CC(=O)NCCc2c[nH]c3ccccc23)c(=O)[nH]c1=O ?
HKDC1 inh: -7; PfG6PD inh: 3
